# Assays:
# [1] = cited from earlier work
# [2] = tested on: mES-D3 cells and BALB/c-3T3 cells; assay: Classification of embryotoxicity by the ECVAM prediction model; parameters: species or system murine; details: prediction model from mean IC50 3T3, IC50 ES and ID50
# Outline: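 Class (non-, weak or strong embryotoxic) comes from the ECVAM linear discriminant prediction model using mean IC50 3T3, IC50 ES and ID50. ID50 setup: 1,000 mES cells per 20 µl hanging drop without LIF for 3 days, then suspension for 2 days, then 100 EBs/well on 0.1% gelatin for 5 days. Compound is present from day 0. On day 10, α/β-MHC expression is measured by RT-PCR against GAPDH, giving the 50%-suppression concentration (mean of three repeats).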
# mES-D3 cells = assay: MTT cytotoxicity assay, embryonic stem cells; assay type: cell-based, murine; details: Mus musculus, Embryonic stem cell, 240 h, read-out: IC50 ES
# BALB/c 3T3 cells = assay: MTT cytotoxicity assay, 3T3 fibroblasts; assay type: cell-based, murine; details: for IC50: Mus musculus, BALB/c3T3, 240 h, read-out: IC50 3T3
# mice = details: cited from earlier work
# [3] = tested on: mouse preimplantation embryos; details: in vivo; cited from earlier work
# [4] = toxicological studies; cited from earlier work
Molecule,Known in vivo embryotoxic potential [1],Classification of the embryotoxicity [2],Classification of the embryotoxicity according to the PM (in words) [2],IC50 (mES-D3 cells) [µg/mL],IC50 (BALB/c 3T3 cells) [µg/mL],Oral lethal dose (mice),Influence on development of preimplantation embryos [3],Toxicity in vivo [4],"IC50 3T3 (BALB/c 3T3 cells; BALB/c 3T3 cells, 10 days of culture, MTT, mean ± standard error of the mean of three experiments) [µg/mL]"
"O=c1[nH]cc(F)c(=O)[nH]1 [5-fluorouracil, reference compound]",strong embryotoxicity,Strong,strong embryotoxicity,0.08 ± 0.016,0.244 ± 0.051,,,,
CC(C)c1cc2c(c(O)c1O)[C@@]1(C(=O)O)CCCC(C)(C)[C@@H]1CC2 [Carnosic acid],,Weak,weak embryotoxicity,5.77 ± 1.3,26.3 ± 3.86,"7,100 mg/kg of body weight",,,
"CCCCCCCCOC(=O)c1ccccc1C(=O)OCCCCCCCC [Dioctyl phthalate, dioctyl phthalate]",,Weak,weak embryotoxicity,124 ± 24.9,213 ± 28.2,,,,
"C=CCc1ccc(O)c(OC)c1 [Eugenol, eugenol]",,Strong,strong embryotoxicity,1.93 ± 0.329,9.44 ± 2.85,,may induce a significantly increased rate of cell death and affect the development of embryo,,
"CC1(C)S[C@@H]2[C@H](NC(=O)Cc3ccccc3)C(=O)N2[C@H]1C(=O)O [Penicillin G, penicillin G, reference compound]",,None,non-embryotoxicity,1570 ± 152,1160 ± 69.1,,,,
procyanidin,,None,non-embryotoxicity,,,,,nontoxic and does not cause any detrimental effects in vivo,12.100 ± 1.828

# From PMC5482095 (Molecular Medicine Reports, 2017)
